In ChEMBL document CHEMBL1123363, “(5-Amino-1,3-dimethyl-1H-pyrazol-4-yl)(2-fluorophenyl)methanones . A series of novel potential antipsychotic agents” (J Med Chem, 1986):

Species on record: Mus musculus
Assay: Ability to inhibit locomotor activity using ataxia test.
Type: functional
Conditions: read-out: MED
Outline: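 Male Swiss–Webster mice (20–30 g, unfasted), nine per dose in groups of three, dosed ip in 0.2% methocel (dose as parent compound) 1 h before testing. Ataxia was scored first on an inverted screen over 60 s as % of mice falling. […] ED50 from at least three doses.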

SMILES | minimal effective dose
Cc1nn(C)c(NC(=O)C(F)(F)F)c1C(=O)c1ccccc1F | < 10 mg/kg
Cc1nn(C)c(NC(=O)CCN2CCCC2)c1C(=O)c1ccccc1F | 100 mg/kg
Cc1nn(C)c(NC(=O)C(C)(C)N2CCCC2)c1C(=O)c1ccccc1F | > 100 mg/kg
Cc1nn(C)c(NC(=O)CNCCCNC(C)(C)C)c1C(=O)c1ccccc1F | 30 mg/kg
Cc1nn(C)c(N(C)C(=O)CNCCCN2CCCCC2C)c1C(=O)c1ccccc1F (stereo not drawn) | > 100 mg/kg
Cc1nn(C)c(N(C)S(C)(=O)=O)c1C(=O)c1ccccc1F | > 90 mg/kg
Cc1nn(C)c(NC(=O)C(Cl)Cl)c1C(=O)c1ccccc1F | 30 mg/kg
Cc1nn(C)c(NC(=O)CNCCCN2CCCCC2)c1C(=O)c1ccccc1F | 100 mg/kg
Cc1nn(C)c(NC(=O)CNCCN2CCCCC2)c1C(=O)c1ccccc1F | 30 mg/kg
Cc1nn(C)c(NC(=O)CNCCCN(C)C)c1C(=O)c1ccccc1F | 80 mg/kg
Cc1nn(C)c(NC(=O)CN2CCC3(CC2)C(=O)NCN3c2ccccc2)c1C(=O)c1ccccc1F | 100 mg/kg

Species on record: Rattus norvegicus
Assay: Compound was tested for its potential to produce clonic seizures in rats; + indicates compound is causing seizures
Type: functional, organism-based
Conditions: not given
Outline: (§1)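 Any sign of seizure marked the compound as seizure-causing; the outcome was not quantified.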

SMILES | Clonic seizures
Cc1nn(C)c(NC(=O)C(F)(F)F)c1C(=O)c1ccccc1F | causing seizures
Cc1nn(C)c(N(C)S(C)(=O)=O)c1C(=O)c1ccccc1F | causing seizures

Target: not listed separately
Assay: Binding affinity against […] in rat striatal membrane using [3H]haloperidol
Conditions: not given

SMILES | IC50
Cc1nn(C)c(NC(=O)CNCCCNC(C)(C)C)c1C(=O)c1ccccc1F | > 10 µM

Species on record: Rattus norvegicus
Assay: Compound was tested for its potential to produce clonic seizures in rats; + indicates that they are causing seizures
Type: functional, organism-based
Conditions: not given
Outline: as §1

SMILES | Clonic seizures
Cc1nn(C)c(NC(=O)C(Cl)Cl)c1C(=O)c1ccccc1F | causing seizures

Test system: Mus musculus
Assay: Compound was tested for inhibition of apomorphine-induced climbing in mice after intraperitoneal administration
Type: functional
Conditions: ip
Outline: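 Male Swiss–Webster mice (25–35 g), ten per dose, acclimated 30 min in cylindrical cages, dosed ip, then given apomorphine 3 mg/kg sc 1 h later. Climbing scored in 30-s tests every 5 min for 30 min, starting 15 min after apomorphine. At least three doses; ED50 by nonlinear regression.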

SMILES | ED50
CSc1ccc2c(c1)N(CCC1CCCCN1C)c1ccccc1S2 (stereo not drawn) [THIORIDAZINE] | 3.4 mg/kg

Test system: Rattus norvegicus
Assay: The compound was tested for inhibition of conditional avoid in rats after peroral administration
Type: functional
Conditions: po
Outline: (§2)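 Fasted male Wistar rats (150–250 g) were trained to jump to a platform at a buzzer to avoid grid shock (1.1 mA/s). After oral dosing they were tested every 20 min for 6 h over 19 trials, 10 rats per dose, each rat used once. Peak effect was the mean of the four consecutive trials with the largest effect, computed from response latency. ED50 read graphically from at least three doses.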

SMILES | ED50
CSc1ccc2c(c1)N(CCC1CCCCN1C)c1ccccc1S2 (stereo not drawn) [THIORIDAZINE] | 5.8 mg/kg

Test system: Rattus norvegicus
Assay: Antagonized affect on the accumulation of the brain dopamine induced by butyrolactone (GBL) at 10 mg/kg after intraperitoneal administration
Type: functional
Parameters: scale not given: the % may be the effect or the level left
Conditions: not given

SMILES | Control
CC(C)C[C@H]1C(=O)N2CCC[C@H]2[C@]2(O)O[C@](NC(=O)[C@@H]3C=C4c5cccc6[nH]c(Br)c(c56)C[C@H]4N(C)C3)(C(C)C)C(=O)N12 [BROMOCRIPTINE] | 82.4%

Test system: Rattus norvegicus
Assay: Suppression of conditional avoidance after peroral administration
Type: functional
Conditions: po
Outline: as §2

SMILES | ED50
Cc1nn(C)c(NC(=O)CCN2CCCC2)c1C(=O)c1ccccc1F | 15 mg/kg
Cc1nn(C)c(NC(=O)C(C)(C)N2CCCC2)c1C(=O)c1ccccc1F | > 56 mg/kg
Cc1nn(C)c(NC(=O)CNCCCNC(C)(C)C)c1C(=O)c1ccccc1F | 46 mg/kg
Cc1nn(C)c(N(C)C(=O)CNCCCN2CCCCC2C)c1C(=O)c1ccccc1F (stereo not drawn) | > 100 mg/kg
Cc1nn(C)c(NC(=O)CNCCCN2CCCCC2)c1C(=O)c1ccccc1F | 16 mg/kg
Cc1nn(C)c(NC(=O)CNCCN2CCCCC2)c1C(=O)c1ccccc1F | 38 mg/kg
Cc1nn(C)c(NC(=O)CNCCCN(C)C)c1C(=O)c1ccccc1F | 56 mg/kg
Cc1nn(C)c(NC(=O)CN2CCC3(CC2)C(=O)NCN3c2ccccc2)c1C(=O)c1ccccc1F | 15.5 mg/kg

Test system: Rattus norvegicus
Assay: Compound was tested for serum prolactin assay method in rats at 1 mg/kg dose after peroral administration
Type: functional
Conditions: route oral
Outline: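 Seven-week-old male Sprague–Dawley rats, five per group, were dosed orally and killed by decapitation 1 h later. Serum prolactin from trunk blood was measured by radioimmunoassay with [125I]-PRL and expressed as % of control (mean ± SEM).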

SMILES | Control
CC(C)C[C@H]1C(=O)N2CCC[C@H]2[C@]2(O)O[C@](NC(=O)[C@@H]3C=C4c5cccc6[nH]c(Br)c(c56)C[C@H]4N(C)C3)(C(C)C)C(=O)N12 [BROMOCRIPTINE] | 32.7%

Test system: Rattus norvegicus
Assay: Antagonized affect on the accumulation of the brain dopamine induced by butyrolactone (GBL) at 5 mg/kg after intraperitoneal administration
Type: functional
Parameters: scale not given: the % may be the effect or the level left
Conditions: not given

SMILES | Control
CN1CCc2cccc3c2[C@H]1Cc1ccc(O)c(O)c1-3 [APOMORPHINE] | 75%

Target: Adenylate cyclase
Assay: The compound was tested for adenylate cyclase activity in rat corpus striatum
Type: tissue-based
Conditions: not given
Outline: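 Striatal homogenates from male Long–Evans rats (200–300 g). Test substance concentration varied with dopamine held at 20 μM. Cyclic AMP formed was measured by radioimmunoassay, in triplicate.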

SMILES | IC50
OCCN1CCN(CCCN2c3ccccc3Sc3ccc(C(F)(F)F)cc32)CC1 [FLUPHENAZINE] | 0.08 µM

Test system: not listed separately
Assay: Compound was tested for inhibition of extrapyramidal side effect test in cebus monkey
Type: functional
Conditions: read-out: MED
Outline: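 Groups of three to six were then dosed by gavage and observed hourly for 6–8 h for dystonia or dyskinesia. Any unequivocal sign counted as a positive response. Minimal effective dose was determined in at least three animals.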

SMILES | minimal effective dose
CSc1ccc2c(c1)N(CCC1CCCCN1C)c1ccccc1S2 (stereo not drawn) [THIORIDAZINE] | 2.5 mg/kg

Test system: not listed separately
Assay: Inhibition of sidman avoid in squirrel monkeys after peroral administration
Type: functional
Conditions: po
Outline: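 Mature squirrel monkeys, trained on a modified Sidman avoidance lever schedule, were dosed orally and tested in 6-h sessions. Inhibition was expressed as % of each animal's own nondrug responding. At least three doses were given to four animals, with sessions at least 1 week apart. ED50 from nonlinear regression.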

SMILES | ED50
CSc1ccc2c(c1)N(CCC1CCCCN1C)c1ccccc1S2 (stereo not drawn) [THIORIDAZINE] | 4.3 mg/kg

Target: Dopamine receptor
Assay: Binding affinity for dopamine receptor in rat striatal membrane using [3H]haloperidol as radioligand
Type: cell membranes, Striatum
Conditions: not given
Outline: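 Nonspecific binding defined with (+)-butaclamol at 0.1 μM final. IC50 fitted by nonlinear curve fit from four or five concentrations in triplicate.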

SMILES | IC50
Cc1nn(C)c(NC(=O)CCN2CCCC2)c1C(=O)c1ccccc1F | > 10 µM
Cc1nn(C)c(NC(=O)C(C)(C)N2CCCC2)c1C(=O)c1ccccc1F | > 10 µM
Cc1nn(C)c(N(C)C(=O)CNCCCN2CCCCC2C)c1C(=O)c1ccccc1F (stereo not drawn) | > 10 µM
Cc1nn(C)c(NC(=O)CNCCCN2CCCCC2)c1C(=O)c1ccccc1F | > 10 µM
Cc1nn(C)c(NC(=O)CNCCN2CCCCC2)c1C(=O)c1ccccc1F | > 10 µM
Cc1nn(C)c(NC(=O)CNCCCN(C)C)c1C(=O)c1ccccc1F | > 10 µM
Cc1nn(C)c(NC(=O)CN2CCC3(CC2)C(=O)NCN3c2ccccc2)c1C(=O)c1ccccc1F | > 10 µM
